Measurements pooled from the literature.
Compare with care: the assays were run in different laboratories.
gyrB: DNA gyrase subunit B (gyrB, Escherichia coli, UniProt P0AES6)
Melanocortin receptor 5: Melanocortin receptor 5 (Mus musculus, UniProt P41149)
Adora1: Adenosine receptor A1 (Adora1, Rattus norvegicus, UniProt P25099)
CA9: Carbonic anhydrase 9 (CA9, Homo sapiens, UniProt Q16790)
PKN1: Serine/threonine-protein kinase N1 (PKN1, Homo sapiens, UniProt Q16512)

| SMILES | target | observed | mode | method | setting | endpoint | result |
| --- | --- | --- | --- | --- | --- | --- | --- |
| O=C(O)c1ccc(NC(=O)c2cc3ccccc3[nH]c2=O)cc1 | gyrB | binding | – | ITC | – | Kd | 730 nM |
| CSCC[C@H](NC(=O)[C@@H](N)Cc1ccc(O)cc1)C(=O)N[C@@H](Cc1c[nH]cn1)C(=O)N[C@@H](Cc1ccccc1)C(=O)N[C@@H](CCCNC(=N)N)C(=O)N[C@@H](Cc1c[nH]c2ccccc12)C(=O)N[C@@H](Cc1ccccc1)C(=O)O | Melanocortin receptor 5 | reporter gene | agonist | – | – | EC50 | 1100 nM |
| CC(C)N1CCCn2c1nc1c2c(=O)n(C)c(=O)n1C | Adora1 | ligand displacement | – | radioligand | cell membranes | Ki | > 25000 nM |
| CC(C)CC(=O)Nc1ccc(NC2CC(=O)N(c3cccc(S(N)(=O)=O)c3)C2=O)cc1 (stereo not drawn) | CA9 | enzyme activity | inhibitor | – | – | IC50 | 40.7 nM |
| Cc1ccc(C)c(OCCCC(C)(C)C(=O)O)c1 | Peroxisome proliferator-activated receptor alpha (Ppara, Mus musculus, UniProt P23204) | reporter gene | agonist | luciferase | – | EC50 | 111000 nM |
| CNC(=O)c1ccc2oc(C(=O)NC3CCCN(CC(=O)Nc4ccc(S(N)(=O)=O)cc4)C3)cc2c1 (stereo not drawn) | CA9 | enzyme activity | inhibitor | – | – | IC50 | 95.5 nM |
| CNc1cccc2cc(C(=O)Nc3cccc(CC(=O)O)c3)c(=O)[nH]c12 | gyrB | binding | – | ITC | – | Kd | 37 nM |
| O=S(=O)(NCCNC/C=C/c1ccc(Br)cc1)c1cccc2cnccc12 | PKN1 | enzyme activity | inhibitor | – | – | IC50 | 155 nM |
| CC(OC(=O)C1(Cc2ccc(Cl)cc2)CC1)C(=O)Nc1cccc(S(N)(=O)=O)c1 (stereo not drawn) | CA9 | enzyme activity | inhibitor | – | – | IC50 | 38 nM |
| CCCN1CCN(c2ccc(-c3cncc(Cl)c3N3CCC4(CCNC4=O)CC3)cc2)CC1 | NUAK family SNF1-like kinase 2 (NUAK2, Homo sapiens, UniProt Q9H093) | cell-free assay | – | – | lysate | Kd | 23300 nM |
| CC(C)CC(C)N1CCCn2c1nc1c2c(=O)n(C)c(=O)n1C (stereo not drawn) | Adora1 | ligand displacement | – | radioligand | cell membranes | Ki | > 25000 nM |
| CSCC[C@H](NC(=O)[C@@H](NC(=O)[C@@H](N)Cc1ccc(O)cc1)C(C)C)C(=O)NCC(=O)N[C@@H](Cc1c[nH]cn1)C(=O)N[C@@H](Cc1ccccc1)C(=O)N[C@@H](CCCNC(=N)N)C(=O)N[C@@H](Cc1c[nH]c2ccccc12)C(=O)N[C@@H](CC(=O)O)C(=O)N[C@@H](CCCNC(=N)N)C(=O)O | Melanocortin receptor 5 | reporter gene | agonist | – | – | EC50 | 62 nM |
| NS(=O)(=O)c1ccc(C(=O)N2CCCC(CNc3ccc(Cl)cc3)C2)cc1Cl (stereo not drawn) | CA9 | enzyme activity | inhibitor | – | – | IC50 | 206 nM |
| CSCC[C@H](NC(=O)[C@@H](N)C(C)C)C(=O)NCC(=O)N[C@@H](Cc1c[nH]cn1)C(=O)N[C@@H](Cc1ccccc1)C(=O)N[C@@H](CCCNC(=N)N)C(=O)N[C@@H](Cc1c[nH]c2ccccc12)C(=O)N[C@@H](CC(=O)O)C(=O)N[C@@H](CCCNC(=N)N)C(=O)N[C@@H](Cc1ccccc1)C(=O)NCC(=O)O | Melanocortin receptor 5 | reporter gene | agonist | – | – | EC50 | 81 nM |
| CNc1cccc2cc(C(=O)NCCc3cccc(C(=O)O)c3)c(=O)[nH]c12 | gyrB | binding | – | ITC | – | Kd | 23 nM |
| CNC(=O)c1cccc2oc(C(=O)NC3CCCN(CC(=O)Nc4ccc(S(N)(=O)=O)cc4)C3)cc12 (stereo not drawn) | CA9 | enzyme activity | inhibitor | – | – | IC50 | 70.8 nM |
| O=C(Nc1ccc(N2C(=O)c3ccccc3C2=O)c(Cl)c1)c1ncccc1Cl | Metabotropic glutamate receptor 4 (GRM4, Homo sapiens, UniProt Q14833) | calcium signal | agonist | – | – | EC50 | > 10000 nM |
| CSCC[C@H](NC(=O)[C@@H](NC(=O)[C@@H](N)Cc1ccc(O)cc1)C(C)C)C(=O)NCC(=O)O | Melanocortin receptor 5 | reporter gene | agonist | – | – | EC50 | > 100000 nM |
| CNc1cccc2cc(C(=O)Nc3ccc(CC(=O)O)cc3)c(=O)[nH]c12 | gyrB | binding | – | ITC | – | Kd | 4.7 nM |
| CN(c1ccccc1CNc1nc(Nc2ccc3c(c2)CC(=O)N3)ncc1C(F)(F)F)S(C)(=O)=O | PKN1 | enzyme activity | inhibitor | – | – | IC50 | 129 nM |
| CCC(C)N1CCCn2c1nc1c2c(=O)n(C)c(=O)n1C (stereo not drawn) | Adora1 | ligand displacement | – | radioligand | cell membranes | Ki | ≥ 25000 nM |
| NS(=O)(=O)c1cccc(NC(=O)CCN2CCC(c3cccc4[nH]ccc34)CC2)c1 | CA9 | enzyme activity | inhibitor | – | – | IC50 | 11000 nM |
| N=C(N)NCCC[C@H](NC(=O)[C@H](CC(=O)O)NC(=O)[C@H](Cc1c[nH]c2ccccc12)NC(=O)[C@H](CCCNC(=N)N)NC(=O)[C@H](Cc1ccccc1)NC(=O)[C@@H](N)Cc1c[nH]cn1)C(=O)N[C@@H](Cc1ccccc1)C(=O)NCC(=O)O | Melanocortin receptor 5 | reporter gene | agonist | – | – | EC50 | 760 nM |
| NS(=O)(=O)c1cc(CNC(=O)N(Cc2ccc(O)cc2)CC2CC2)ccc1F | CA9 | enzyme activity | inhibitor | – | – | IC50 | 1200 nM |
| CSCC[C@H](N)C(=O)NCC(=O)N[C@@H](Cc1c[nH]cn1)C(=O)N[C@@H](Cc1ccccc1)C(=O)N[C@@H](CCCNC(=N)N)C(=O)N[C@@H](Cc1c[nH]c2ccccc12)C(=O)N[C@@H](CC(=O)O)C(=O)N[C@@H](CCCNC(=N)N)C(=O)N[C@@H](Cc1ccccc1)C(=O)NCC(=O)O | Melanocortin receptor 5 | reporter gene | agonist | – | – | EC50 | 94 nM |
| CC(=O)Nc1cccc2c1CC(C)N2Cc1ccoc1C(=O)Nc1ccc(S(N)(=O)=O)cc1 (stereo not drawn) | CA9 | enzyme activity | inhibitor | – | – | IC50 | 37.2 nM |
| N=C(N)NCCC[C@H](NC(=O)[C@H](CC(=O)O)NC(=O)[C@H](Cc1c[nH]c2ccccc12)NC(=O)[C@H](CCCNC(=N)N)NC(=O)[C@@H](N)Cc1ccccc1)C(=O)N[C@@H](Cc1ccccc1)C(=O)NCC(=O)O | Melanocortin receptor 5 | reporter gene | agonist | – | – | EC50 | 13500 nM |
